Publication PMC7077758 (The Journal of organic chemistry, 2019)

Assay: Thiol reactivity assay
Type: physicochemical
Settings: room temperature, 1H NMR
Summary of the method: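 Dehydroamino-acid peptide (typically 0.010–0.015 mmol) in DMSO-d6 with 1,3,5-trimethoxybenzene as internal standard, treated with 2 equiv cysteamine added from a freshly prepared 0.5 M stock in DMSO-d6. 1H NMR spectra were recorded over time, and loss of starting peptide was quantified from diagnostic signals against the internal standard. Peptides unreactive at room temperature were heated stepwise to 60, 80 and 100 °C.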

C=C1CCOC1=O [α-methylene-γ-butyrolactone]
time to complete consumption of the electrophile by cysteamine: ≤ 5 min
